# Results of several laboratories.
# Observed: cell growth or viability
Compound,cell line,technique,tested at,time,quantity,result
CN1CCC(NC2CCc3[nH]c4c(C(N)=O)ccc(-c5ccccc5Cl)c4c3C2)CC1 (stereo not shown),U-937,,,96 h,IC50,0.0076 µM
O=C(NO)c1ccc(Cn2cnc3c(Nc4ccc(F)c(Cl)c4)ncnc32)cc1,U-937,MTT,,72 h,IC50,2.94 µM
Cc1n[nH]c2ccc3nc(-c4ccc(C(=O)NCCN(C)C)cc4F)c4c(c3c12)CCCCC4,U-937,,,72 h,GI50,1.64 µM
CN1C(=O)C(=O)c2cc3c(c4c2c1cc1ccccc14)OCO3,HuCC-A1,MTT,,75 h,IC50,44.4 µM
COc1ccc(Nc2ncnc3c2ncn3Cc2ccc(C(=O)Nc3ccccc3N)cc2)cc1,U-937,MTT,,72 h,IC50,22.8 µM
CCc1nc(C(N)=O)c(Nc2ccc(N3CCC(N4CCN(C)CC4)CC3)c(OC)c2)nc1NC1CCOCC1,ML-2,,,72 h,GI50,0.902 µM
CCCCCCCCCCCCCCCCCCOc1ccccc1CC(=O)OCC[N+](C)(C)C,NCI-H226,SRB,10 µM,,inhibition,71.3%
C=C(NC(=O)C(=C)NC(=O)c1csc(C2=N[C@@H]3c4csc(n4)[C@H]4NC(=O)c5csc(n5)[C@H]([C@](C)(O)[C@@H](C)O)NC(=O)[C@H]5CSC(=N5)/C(=C/C)NC(=O)[C@H]([C@@H](C)O)NC(=O)c5csc(n5)[C@]3(CC2)NC(=O)[C@H](C)NC(=O)C(=C)NC(=O)[C@H](C)NC(=O)[C@H]([C@@H](C)CC)N[C@@H]2C=Cc3c([C@H](C)O)cc(nc3[C@H]2O)C(=O)O[C@@H]4C)n1)C(N)=O,Calu-1,,,,EC50,3.2 µM
CCCCCCCCCCCCCCCCCCOc1cccc(CC(=O)OCC[N+]2(C)CCOCC2)c1,NCI-H226,SRB,10 µM,,inhibition,6.29%
CN(C)CCNC(=O)c1ccc(-c2nc3ccc4[nH]ncc4c3c3c2CCCC3)c(F)c1,ML-2,,,72 h,GI50,0.243 µM
Nc1ccccc1NC(=O)c1ccc(Cn2cnc3c(Nc4ccc(Br)cc4F)ncnc32)cc1,U-937,MTT,,72 h,IC50,1.37 µM
Cc1nc(Nc2ncc(C(=O)Nc3c(C)cccc3Cl)s2)cc(N2CC[C@H](O)C2)n1,SU-DHL-8,ATP luminescence,,72 h,IC50,> 10 µM
COc1cccc2c1C(=O)c1c(O)c3c(c(O)c1C2=O)C[C@@](O)(C(=O)CO)C[C@@H]3O[C@H]1C[C@H](N)[C@H](O)[C@H](C)O1,HuCC-A1,MTT,,75 h,IC50,0.84 µM
CN(C)CCNC(=O)c1ccc(-c2nc3ccc4[nH]ncc4c3c3c2CCCC3)cc1,U-937,,,72 h,GI50,0.658 µM
C=C[C@]1(C)C=C2CC[C@H]3C(C)(C)CCC[C@]3(C)[C@H]2CC1,HuCC-A1,MTT,,75 h,IC50,108 µM
Cc1n[nH]c2ccc3nc(-c4ccc(C(=O)NCCN(C)C)cc4F)c4c(c3c12)CCCC4,ML-2,,,72 h,GI50,0.095 µM
CCCCCCCCCCCCCCCCCCOc1ccc(CC(=O)OCCC[N+](C)(C)C)cc1,NCI-H226,SRB,10 µM,,inhibition,22.1%
CN(C)CCNC(=O)c1ccc(-c2nc3ccc4[nH]ncc4c3c3c2CCCCC3)c(F)c1,U-937,,,72 h,GI50,1.17 µM
CCCCCCCCCCCCCCCCCCOc1ccccc1CC(=O)OCCC[N+](C)(C)C,NCI-H226,SRB,10 µM,,inhibition,22%
O=C(NO)c1ccc(Cn2cnc3c(Nc4ccc(Cl)cc4)ncnc32)cc1,U-937,MTT,,72 h,IC50,7.91 µM
CCCCCCCCCCCCCCCCCCOc1ccccc1CC(=O)OCC[N+](CC)(CC)CC,NCI-H226,SRB,10 µM,,inhibition,46.3%
COc1cccc2c1C(=O)c1c(O)c3c(c(O)c1C2=O)C[C@@](O)(C(=O)CO)C[C@@H]3O[C@H]1C[C@H](N)[C@H](O)[C@H](C)O1,U-937,,,96 h,IC50,0.0222 µM
CCCCCCCCCCCCCCCCCCOc1ccccc1CC(=O)OCC[N+]1(C)CCOCC1,NCI-H226,SRB,10 µM,,inhibition,50.2%
CN(C)CCNC(=O)c1ccc(-c2nc3ccc4[nH]ncc4c3c3c2CCCCC3)cc1,U-937,,,72 h,GI50,1.48 µM
CCCCCCCCCCCCCCCCCCOCC(COP(=O)([O-])OCC[N+](C)(C)C)OC (stereo not shown),NCI-H226,SRB,10 µM,,inhibition,6.1%
COc1cccc2c1C(=O)c1c(O)c3c(c(O)c1C2=O)C[C@@](O)(C(=O)CO)C[C@@H]3O[C@H]1C[C@H](N)[C@H](O)[C@H](C)O1,HuCC-A1,MTT,,,IC50,0.861 µM
Cc1n[nH]c2ccc3nc(-c4ccc(C(=O)NCCN(C)C)cc4)c4c(c3c12)CCCCC4,U-937,,,72 h,GI50,5.92 µM
CCCCCCCCCCCCCCCCCCOc1cccc(CC(=O)OCC[N+](C)(C)C)c1,NCI-H226,SRB,10 µM,,inhibition,5.79%
